Compound activity (PubChem)
The list is not random: actives were taken first. Their share in the collection is about 3.5%.
MrgX1 antagonist – human MrgX1 receptor antagonism, primary screen; MRGX1-HEK293 calcium flux, Fluo-4, BAM8-22 antagonism; active compounds read low; B-score at 10 µM; hit rate 1.3% among 310,000;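 active means calcium-response B-score plate-corrected more than 3 library SD below zero, starting fluorescence within 5 deviations, no agonist response on first addition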;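 further: peak minus trough fluorescence over baseline after final BAM8-22 challenge near maximal dose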
Target sequence (Q96LB2 whole entry, looked up): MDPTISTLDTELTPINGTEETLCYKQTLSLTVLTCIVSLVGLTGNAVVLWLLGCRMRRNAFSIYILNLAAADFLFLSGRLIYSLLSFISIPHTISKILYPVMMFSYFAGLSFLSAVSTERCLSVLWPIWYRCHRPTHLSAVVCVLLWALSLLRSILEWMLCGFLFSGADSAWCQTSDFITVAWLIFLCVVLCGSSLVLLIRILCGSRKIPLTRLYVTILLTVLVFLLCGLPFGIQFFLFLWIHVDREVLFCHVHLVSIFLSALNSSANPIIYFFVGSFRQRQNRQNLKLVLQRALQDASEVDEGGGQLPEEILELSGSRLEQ
RGS4 pot – potentiators or activators of RGS4 | HEK293 M3R/inducible RGS4, carbachol calcium flux Fluo4; active compounds read low | B-score at 10 µM | hit rate 0.92% among 310,000;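 active means B-score of the integrated calcium signal more than 4 SD below the library mean, with starting fluorescence not abnormally high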;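 further: negative B-score means reduced calcium response which marks RGS4 activation or potentiation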
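Also added: carbachol at ECmax as muscarinic agonist stimulus; Assay system: HEK293 cells with stable M3R and inducible RGS4; Timing: overnight RGS4 induction, 30 min dye load 37 °C, 20 min compound RT; Measured by: Fluo4-AM (2 µM) calcium-flux fluorescence, kinetic read.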
MrgX1 agonist – human MrgX1 receptor agonism, primary screen; MrgX1-HEK293 cells, Fluo-4 calcium fluorescence, agonist mode; active compounds read high; hit rate 0.44% among 310,000; AID 588627; B-score at 10 µM; Q96LB2;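 active means calcium response B-score plate-corrected fluorescence ratio at least 3 library SD, with starting fluorescence B-score inside 5 SD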
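Test system: HEK293 cells stably expressing human MrgX1 receptor; amount: 15,000 cells per well; doses: compound delivered in addition one of three; times: overnight plating before 1 h dye loading; detection: Fluo-4 NW calcium-flux fluorescence, kinetic read; read-out basis: B-scored fluorescence response ratio; controls: positive and negative controls per plate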
RGS4 block – inhibitors of human RGS4; HEK293 M3R/RGS4 inducible, Fluo-4 calcium flux; active compounds read high; triggered by carbachol at its EC20; hit rate 0.45% among 310,000; P49798; B-score at 10 µM;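 active means B-score, a plate-corrected calcium signal, over three deviations above library mean, with baseline fluorescence within five deviations of library mean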;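 further: RGS4 expression induced by doxycycline in cells with stable M3 receptor; B-score is computed from the integrated fluorescence ratio over baseline after carbachol; higher B-score means a larger calcium signal and so more RGS4 inhibition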
Target sequence (P49798 whole entry, looked up): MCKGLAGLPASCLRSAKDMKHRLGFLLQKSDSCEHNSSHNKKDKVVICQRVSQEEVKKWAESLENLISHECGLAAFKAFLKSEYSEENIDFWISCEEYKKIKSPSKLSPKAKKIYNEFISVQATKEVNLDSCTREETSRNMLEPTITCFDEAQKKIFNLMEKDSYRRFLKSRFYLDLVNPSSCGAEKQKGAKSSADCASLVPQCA
MrgX1 allo act – allosterically activates human MrgX1 receptor signaling. AID 588675. B-score at 10 µM. Q96LB2. MrgX1-HEK293, Fluo-4 calcium flux, FDSS; active compounds read high. hit rate 0.63% among 310,000;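 active means plate-corrected calcium response at least 3 library SD above typical, normal starting fluorescence, not activating the receptor alone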;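 further: compound read alongside a low EC10 to EC30 dose of BAM8-22 agonist; peak minus trough fluorescence over baseline measured at the second addition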
MrgX1 antag conf – human MrgX1 receptor antagonism, re-confirmation screen; MrgX1-HEK293, BAM8-22 calcium flux, Fluo-4; active compounds read low; shares compounds with MrgX1 antagonist; remaining BAM8-22 calcium response % of control (active compounds read low), % at 10 µM; hit rate 19% among 2,300;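 active means remaining agonist calcium response no higher than 100% minus 3 SD of agonist-only control wells, with starting fluorescence near control levels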;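 further: agonist BAM8-22 given at a near maximal EC90 to ECmax level; peak minus minimum fluorescence divided by baseline after agonist addition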
HEK293 Ca flux – activity in parental HEK293 cells lacking MrgX1; shares compounds with MrgX1 antagonist; Fluo-4 calcium fluorescence, FDSS; fluorescence ratio F(max-min)/F0 at 10 µM; hit rate 2% among 4,000; AID 624111;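 active means duplicate-averaged calcium fluorescence ratio at least three times the standard deviation of buffer wells, a nonspecific response in parental cells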
HEK293 Ca counter – counter-screen for MrgX1 allosteric activators: effect in parental HEK293 cells; shares compounds with MrgX1 antagonist; parental HEK293 calcium flux, Fluo-4 fluorescence ratio; active compounds read high; fluorescence ratio F(max-min)/F0 at 10 µM; hit rate 0.4% among 4,000;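 active means calcium fluorescence ratio, averaged over duplicates, at least 3 SD of the buffer-well ratio, meaning a nonspecific response in receptor-free cells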;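 further: untransfected parental HEK293 lacking MrgX1 used as counterscreen for MrgX1 allosteric activators; fluorescence change taken during the second addition on a kinetic imager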
HEK293 Ca cntr2 – activity in parental HEK293 cells lacking MrgX1 receptor; hit rate 8.7% among 4,000; AID 624115; shares compounds with MrgX1 antagonist; Fluo-4 calcium fluorescence (FDSS); active compounds read high; fluorescence ratio F(max-min)/F0 at 10 µM;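 active means calcium fluorescence ratio at least three times the spread of buffer wells, meaning a non-specific response in parental cells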
* = called active by the depositor; i = inactive; nt = no result given.

SMILES	MrgX1 antagonist	RGS4 pot	MrgX1 agonist	RGS4 block	MrgX1 allo act	MrgX1 antag conf	HEK293 Ca flux	HEK293 Ca counter	HEK293 Ca cntr2
Cc1nn(Cc2ccccc2Cl)c(C)c1C(=O)NCC(c1cccs1)N1CCOCC1 (configuration not stated)	i	i	i	i	i	nt	nt	nt	nt
O=C(OCC(=O)N1CCCc2ccccc21)c1cccc(S(=O)(=O)N2CCc3ccccc32)c1	i	i	i	i	i	nt	nt	nt	nt
c1ccc(-c2ccc(OCCCNC3CCCC3)cc2)cc1	i	i	i	i	i	nt	nt	nt	nt
CN(C)CCN(Cc1ccccc1)c1ccnc(N(C)C)c1C#N	i	i	i	i	i	nt	nt	nt	nt
COc1ccc(-c2csc(NC(=O)C3CCN(c4ncnc5sc(C)c(C)c45)CC3)n2)cc1OC	-6*	i	i	i	i	79%*	i	i	i
CCOC(=O)[C@H]1[C@H]2COc3ccc(Br)cc3[C@@H]2N2C(=O)c3cc(F)c(F)cc3NC(=O)[C@@]12C	i	nt	i	nt	i	nt	nt	nt	nt
COc1ccc(Cc2ccc(OC)c(N)c2)cc1N	-5.5*	i	i	i	i	i	i	i	i
COc1ccccc1-c1nnc(SC2CCc3ccccc3NC2=O)s1 (configuration not stated)	-6.4*	i	i	i	i	i	i	i	i
CCCCCC[n+]1c(-c2ccccc2)csc1Nc1ccccc1	i	i	i	i	i	nt	nt	nt	nt
Cc1oc(-c2cccs2)nc1CN1CCN(CC(C)C)C(CCO)C1 (configuration not stated)	-4.5*	i	i	i	i	i	i	i	i
CN(C)CCCn1c(SCC(=O)Nc2nc(-c3cccc(Br)c3)cs2)nc2ccccc2c1=O	i	i	i	i	i	nt	nt	nt	nt
C/C(CC(=O)Nc1ccc(Cl)cc1Cl)=N\NC(=O)C(=O)N1CCCC1	i	i	i	i	i	nt	nt	nt	nt
C#CC[N+]1(CC#Cc2cccc(C)c2)CCCCC1	i	i	i	i	i	nt	nt	nt	nt
O=C(CSc1nc2ccccc2s1)NCC1CCCO1 (configuration not stated)	-5.9*	i	i	i	i	i	i	i	i
COc1ccc(C(=O)Nc2nc(C)c(C(=O)N(C)C)s2)cc1OC	-8.7*	i	i	i	i	i	i	i	i
CC(C)c1ccc(C(C)NC(=S)NC2CCCCC2)cc1 (configuration not stated)	i	i	i	i	i	nt	nt	nt	nt
CCOc1ccc(CCNC(=O)c2cc(-c3ccccc3)c(N3CCOCC3)s2)cc1OCC	i	i	i	i	i	nt	nt	nt	nt
CCN1CCCC1CNC1=NCCCCC1 (configuration not stated)	-5.2*	i	i	i	i	83%*	i	i	i
Cc1ccc(NS(=O)(=O)c2ccc(C(=O)NCc3ccncc3)cc2)cc1	-4.6*	i	i	i	i	79%*	i	i	i
Cc1nn(C)c(C(=O)N/N=C/c2ccc(-c3ccccc3)cc2)c1Cl	-10*	i	i	i	i	i	i	i	i
CC(C)C(NC(=O)c1ccc(F)cc1)C(=O)NCC1CCCO1 (configuration not stated)	i	i	i	i	i	nt	nt	nt	nt
Cc1sc2nc[nH]c(=O)c2c1-c1ccc(Cl)cc1	i	i	i	i	i	nt	nt	nt	nt
COc1ccc(OCC(=O)NNC(=S)NC(=O)C2CC2)cc1	i	i	i	i	i	nt	nt	nt	nt
CC(=O)Cc1ccccc1OC(=O)c1ccco1	-6.2*	i	i	i	i	i	i	i	i
Nc1nonc1-c1nc2ccccc2n1CC(=O)N1CCCCC1	-5.4*	i	i	i	i	i	i	i	i
SMILES	MrgX1 antagonist	RGS4 pot	MrgX1 agonist	RGS4 block	MrgX1 allo act	MrgX1 antag conf	HEK293 Ca flux	HEK293 Ca counter	HEK293 Ca cntr2
COc1ccc2oc(C(=O)OCC(=O)NCc3ccccc3OC)c(C)c2c1	-5.1*	i	i	i	i	i	i	i	i
Cc1ccc(-c2noc(C3CCN(C(=O)Nc4ccc(C#N)cc4)CC3)n2)o1	-4.6*	i	i	i	i	76%*	i	i	i
COc1ccc(CCNC(=S)NCCc2ccc(OC)c(OC)c2)cc1OC	i	i	i	i	i	nt	nt	nt	nt
COC(=O)c1ccc2c(=O)sc(N3CCC(C(N)=O)CC3)nc2c1	-7.6*	i	i	i	i	i	i	i	i
Cc1ccc(-n2nc3c(=O)n(CC(=O)NCc4ccccc4Cl)nc(C)c3c2C)cc1	i	i	i	i	i	nt	nt	nt	nt
O=C(Nc1ccc(Cl)c(Cl)c1)Nc1ccccc1C(=O)O	i	i	i	i	i	nt	nt	nt	nt
c1ccc(CSc2nnc(Cc3ccccc3)o2)cc1	i	i	i	i	i	nt	nt	nt	nt
S=C(Nc1cccc2ccccc12)NC1CCCCC1	-5.4*	i	i	i	i	i	i	i	i
O=C(c1nc2ccccc2s1)N1CCSCC1	-10*	i	i	i	i	i	i	i	i
CC(=O)c1cccc(NC(=O)c2ccc(CN3CCc4ccccc4C3)cc2)c1	i	i	i	i	i	nt	nt	nt	nt
O=C(Nc1ccc(C(=O)N2CCCCC2)cc1)c1ccccc1Br	-5.6*	i	i	i	i	i	i	i	i
CCC(C)c1ccc(O)c(NC(=O)c2cccnc2)c1 (configuration not stated)	i	i	i	i	i	nt	nt	nt	nt
COc1ccc(Nc2cc3n(c(=O)n2)CCc2cc(OC)c(OC)cc2-3)cc1	i	i	i	i	i	nt	nt	nt	nt
COc1ccc(Nc2nc(N)nc(CSc3nccn3C)n2)cc1	-4.9*	i	i	i	i	i	i	i	i
